Results gathered from unrelated publications.
Lines come from different studies, so protocols differ.
Cell line: A-375
Read-out: cell growth or viability

| SMILES | test | setting | IC50 |
| --- | --- | --- | --- |
| CC(=O)O[C@H]1C(=O)[C@@]2(C)[C@H]([C@H](OC(=O)c3ccccc3)[C@]3(O)C[C@H](OC(=O)[C@H](O)[C@@H](NC(=O)c4ccccc4)c4ccccc4)C(C)=C1C3(C)C)[C@]1(OC(C)=O)CO[C@@H]1C[C@@H]2O | MTS | 72 h | 3 nM |
| CC(C)(C)c1cnc(CSc2cnc(NC(=O)C3CCN(C(=O)CCCCCCCN4Cc5cc6c(cc5C4)C(=O)N(C4CCC(=O)NC4=O)C6=O)CC3)s2)o1 (stereo not drawn) | MTT | – | 83.3 nM |
| CN1CCC(NC2CCc3[nH]c4c(C(N)=O)ccc(-c5ccccc5Cl)c4c3C2)CC1 (stereo not drawn) | – | 96 h | 26.8 nM |
| COc1ccc(-c2ccc3c(N4CCOC[C@@H]4C)nc(N4CCOC[C@@H]4C)nc3n2)cc1COC(=O)CCOCCOCCOCCONC(=O)c1ccc(F)c(F)c1Nc1ccc(I)cc1F | WST-1 | 72 h | 204 nM |
| Fc1ccccc1Nc1nc(-c2ccncc2)nc2c1CNCC2 | MTT | – | > 100000 nM |
| COc1cc(C(=O)c2nc(-c3cccc4[nH]cnc34)c[nH]2)cc(OC)c1OC | MTS | 72 h | 19.7 nM |
| COc1cccc(Nc2nc(-c3ccncc3)nc3c2CNCC3)c1 | MTT | – | 37200 nM |
| CN1CCc2c(c3ccccc3n2Cc2ccc(C(=O)NO)cc2)C1 | CCK-8 | 48 h | 14800 nM |
| C[C@H]1COCCN1c1nc(N2CCOC[C@@H]2C)c2ccc(-c3cccc(C(=O)NCCOCCOCCOCCONC(=O)c4ccc(F)c(F)c4Nc4ccc(I)cc4F)c3)nc2n1 | WST-1 | 72 h | 11600 nM |
| COc1cc(C(=O)c2nc(-c3cccc4[nH]ccc34)c[nH]2)cc2c1OC=CO2 | MTS | 72 h | 11.5 nM |
| CNc1cccc(Nc2nc(-c3ccncc3)nc3c2CNCC3)c1 | MTT | – | 35200 nM |
| COc1cccc2c1C(=O)c1c(O)c3c(c(O)c1C2=O)C[C@@](O)(C(=O)CO)C[C@@H]3O[C@H]1C[C@H](N)[C@H](O)[C@H](C)O1 | – | 96 h | 32.9 nM |
